The data set concerns MS2 coat protein. Description: apparent Kd, MS2 coat protein; higher = weaker binding; RNA-MaP array; FMN 200 µM where present. A digest of the protocol: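 Binding was read on Illumina sequencing-chip clusters where stalled E. coli RNA polymerase had transcribed each design. A titration of SNAP-549-labelled MS2 coat protein began at 0.7 or 1.5 nM and doubled to 3 µM, once without ligand and once with constant ligand, in 100 mM Tris-HCl pH 7.5, 80 mM KCl, 4 mM MgCl2, BSA, DTT, yeast tRNA and Tween-20. The apparent Kd is the median of filtered per-cluster binding-curve fits, based on green signal normalised to red-channel RNA signal and control-cluster median Fmax.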

Setting [1] is: designed as: ON switch for flavin mononucleotide, no ligand.
The mark [2] stands for this setting: ligand present: flavin mononucleotide, designed as: ON switch for flavin mononucleotide.
Setting [3] is: designed as: OFF switch for flavin mononucleotide, no ligand.
[4] abbreviates: ligand present: flavin mononucleotide, designed as: OFF switch for flavin mononucleotide.

Consider “UGUUGUAUUACAGGAUAUCUAUUGUUUUUGUUUAGAGAAGGGUAUUCACAUGAGGAUCACCCAUGUAUAUACGAGGAAGUUGUG”, for which the “apparent Kd” value under setting [1] was 62.8 nM and the “apparent Kd” value under setting [2] was 72 nM.
Consider “GCACUUAGAGUUGAACCGUUUCGAACAUGAGGAUCACCCAUGUAGGAUAUGCUAAUAGUAUUGAAGCAGAAGGACAAUAAGUGC”, for which the “apparent Kd” value runs as follows: under setting [3], 6.43 nM; under setting [4], 6.05 nM.
Regarding “GAAUUCUCAGGAUAUGUGCGAAGUUACAUGAGGAUCACCCAUGUUAGCCCGUGUCUUUGAGCAGAAGGGAGAGGCU”, the “apparent Kd” value runs as follows: under setting [3], 14 nM; under setting [4], 13.6 nM.
Take “UGUUGUUUCAAGAAGGAUGUGUAUUUGUAUUCCAUAGGAUAUUGAGAAAUAGUUGCUCAAGUAUACAUGAGGAUCACCCAUGUU”: the “apparent Kd” value under setting [1] stood at 14.2 nM and the “apparent Kd” value under setting [2] amounted to 9.98 nM.
Consider “GUGACGAAUGUAGGAUAUGCUGAGGAAUACUCAGCAGAAGGACAUGAGGAUCACCCAUGUACUAUGAGUGAAUAAUAACGUCAC”, for which the “apparent Kd” value came out at 77.4 nM under setting [3] and 881 nM under setting [4].
As to “CUUUUGUGAGGAUAUCAGUAGUAAAAGAAUAAAAUUACUACUGAGAAGGCACAUGAGGAUCACCCAUGUUCCUC”, the “apparent Kd” value under setting [3] is 42.5 nM and the “apparent Kd” value under setting [4] came to 239 nM.
Consider “UUAUUUUUACAGAAGGUUUAAUAAUAUGUAUGAGAAGGAUAUGUAACAUGAGGAUCACCCAUGUUUUAUCUAUAUGAGGAUCAU”, for which the “apparent Kd” value reads like this: under setting [3], 6.69 nM; under setting [4], 6.88 nM.
The corresponding values for “AUUUGACACGUAGGAUAUCGCUCAAAUUUAACACGAGAAGGACGAACAUGAGGAUCACCCAUGUAACAUGGUGUAGUUUAUUUG” are 62.7 nM and 88.1 nM.
Take “UUGGACGUCGUAGGAUAUGUAGGAUAUUCCUACAUGAGGAUCACCCAUGUUGUCAUGGAAGAAGGACAGAAGGACGAUGUCCAU”: the “apparent Kd” value was 328 nM under setting [1] and 4.9 nM under setting [2].
With “CAGUCUACAGGAUAUACAUGAGGAUCACCCAUGUUUAUCAACCUUCAGUAAUCCACAUGUAGAAGGGUAGACUG”, the “apparent Kd” value under setting [3] was determined as 19.7 nM and the “apparent Kd” value under setting [4] amounted to 21.4 nM.
Taken in the same sequence, the figures for “AGUACUACAGGAUAUACGAGGGAGGUCCACGUGAACCUUUUACAUGAGGAUCACCCAUGUAGAAGGGUAGUACA” were 68.3 nM and 16.5 nM.
For the sequence “UUAAUUAAUUAAUUAUACAUGAGGAUCACCCAUGUAAGUGAUCAGGAUAUCAGCUCGAAUAGAGCUGAGAAGGGAUCCAUGUAA”, the “apparent Kd” value was 117 nM under setting [1] and 83 nM under setting [2].
For the sequence “ACUGGGCGCCAACCCAUGUCUAUGGAGGAUAUUACUGCCGGUAUCUCACAUGAGGAUCACCCAUGUAAGAAGGCCAUAAGCACA”, the “apparent Kd” value under setting [3] worked out at 34.3 nM and the “apparent Kd” value under setting [4] came to 176 nM.
On to “GGAGCCGGCACCGAGGAUAUUCAUAUUAAAACAUGAGGAUCACCCAUGUACCGCAGAAGCGGUUGGGAGAAGGCGGAUCGGCUCG”, for which the “apparent Kd” value turned out to be 691 nM under setting [1] and 42.1 nM under setting [2].
Consider “UGUCGGAGCAGAGGAUAUACAUGAGGAUCACCCAUGUAAAUGAAUGAAGCCUGGAAACAGGCAAUGUAGAAGGCUGCUCCGACA”, for which the “apparent Kd” value stood at 17.2 nM under setting [3] and 53.7 nM under setting [4].
Turning to “AAAAUACAUGAGGAUCACCCAUGUGAAAAUAUGGGAGGAUAUACCGAAAAAAAAAAAAAGGUAGAAGGCCCAAAAA”, the “apparent Kd” value is 22.5 nM under setting [1] and 32.5 nM under setting [2].
“UUUUAGGCAGGAUAUACAUUUUUUUUAUUAUCCUCAUUAUUACAUGAGGAUCACCCAUGUAGAAGGGCCAUUUU”: the “apparent Kd” value runs as follows: under setting [3], 48.1 nM; under setting [4], 50.2 nM.
The corresponding values for “UAUAUAUAGUAAGGAUAUGUAUAUAAUUUAUAAACAGAAGGUACUGACAUGAGGAUCACCCAUGUUUUAGUGUGGGCAUGUAGA” are 72.8 nM and 141 nM.
As for “CUCGGACAUGAGGAUCACCCAUGUGAGGAUAUGGCGCUAUCGUCAUUAGACGAUUGCGCCAGAAGGCACAAAUG”, the “apparent Kd” value under setting [3] is 85.2 nM and the “apparent Kd” value under setting [4] is 268 nM.
As for “GUAGGCGACCAGAAGGGUGACAUGAGGAUCACCCAUGUAGAUGUGUUCCCGCUUGGGAGCCGUCCACAGGAUAUGGUUGGUUAU”, the “apparent Kd” value stood at 49.9 nM under setting [1] and 74.5 nM under setting [2].
Taken in the same sequence, the figures for “UUUAGAUUCAGAGGAUAUUGAUGUUGUAUUUUACAAGAAGGCUGAUUGGUUUGAAUUGUUUUUUAACAUGAGGAUCACCCAUGU” were 28.5 nM and 20.7 nM.
With “UGGUACUAGGGAGGAUAUGGGAAGAUACAUGAGGAUCACCCAUGUUUAAGAAUGCCGAGUGGCAACUAGAAGGCCCUAGUACCU”, the “apparent Kd” value reads like this: under setting [1], 478 nM; under setting [2], 20.5 nM.
On to “AGUUAAUGCACAUGAGGAUCACCCAUGUCACUUUAUAGGAGACAGGAUAUGCAUGCCAUCAAUGUGCAGAAGGGUCACCACCGA”, for which the “apparent Kd” value turned out to be 85.6 nM under setting [1] and 147 nM under setting [2].
On to “GAGCUCGAUGAGAAGGGUUACAUGAGGAUCACCCAUGUCGACCUUGGCGUAACAGGAUAUCACCGGGCUCAGUGCGUUGACCCA”, for which the “apparent Kd” value was 27.1 nM under setting [3] and 121 nM under setting [4].
Taken in the same sequence, the figures for “AGGAAGUGCCAGAAGGCUCCUGGAAUCCUAGGGAGAGGAUAUGGCACAUGAGGAUCACCCAUGUGGUAGAUCUGUUUCGAAGUG” were 93.4 nM and 31.1 nM.
For the sequence “GUAGCAUGCCAAGGAUAUUCAUAUAGUAGGCAAACAUGAGGAUCACCCAUGUAGUGAGAGCCCUGGGAGAAGGUGGGAUGCUAC”, the “apparent Kd” value under setting [1] is 17.9 nM and the “apparent Kd” value under setting [2] was 16.1 nM.
For “UGAUAGGACAGAGGAUAUACGGCUAGGAGAUACUAGCCACUAUUCCUCACAUGAGGAUCACCCAUGUAGAAGGCUGUCCUAUCU”, the “apparent Kd” value was determined as 16.4 nM under setting [3] and 119 nM under setting [4].
As for “UCUUUGUUUGUGAGGAUAUCGGUGGGAUGGGUUGUCGAGAAGGCACAUGAGGAUCACCCAUGUGUGGGACAGCA”, the “apparent Kd” value reads like this: under setting [3], 15.3 nM; under setting [4], 15.2 nM.
Turning to “GUGGUCAGACAUGAGGAUCACCCAUGUGGAAUAAAUAACAACUAGGAUAUAUAAUAUAGGAUAUAAUAGAAGGAGUGAUUGGUG”, the “apparent Kd” value under setting [1] was determined as 141 nM and the “apparent Kd” value under setting [2] came to 188 nM.
Take “GAGGAGCAAGGAUAUACGAGGAUAUGGAAGGUUGGAGAGUGACAUGAGGAUCACCCAUGUAGAAGGUGCGAGGG”: the “apparent Kd” value stood at 53.7 nM under setting [3] and 49.2 nM under setting [4].
The corresponding values for “GUAUUAUAGAUCCAUUUAUUCAACAUGAGGAUCACCCAUGUGCAGGAUAUCGUGUGUUUUAUAUUCGAGAAGGGCAAAUUCAUU” are 28.9 nM and 81.8 nM.
Consider “UUGCCUCAGAACAUGAGGAUCACCCAUGUGCUGCGGGCAACGUAGGAUAUGAUGGUAUUAUACCGUCAGAAGGAUGAUGGUACU”, for which the “apparent Kd” value under setting [1] is 5.59 nM and the “apparent Kd” value under setting [2] is 5.2 nM.
Regarding “CGCGAAAGAUUAUUAUGAAUAAACAUGAGGAUCACCCAUGUAUAGGAUAUGCAGUGGAAUACACUGCAGAAGGAUACAUACGCG”, the “apparent Kd” value under setting [3] is 22.2 nM and the “apparent Kd” value under setting [4] is 123 nM.
“UAAUAAUAAUAAUAGCAGUAUUACAUGAGGAUCACCCAUGUAUAGGAUAUCGUCAGGAAUACUGUCGAGAAGGAUACAAACUGC”: the “apparent Kd” value under setting [3] was determined as 20.7 nM and the “apparent Kd” value under setting [4] is 28.7 nM.
For the sequence “UAUCAAUUUAUGGGUUUAGAUUAUGAGGAUAUCAUUUUUUUAUACAUGAGGAUCACCCAUGUUACUGAGAAGGCAUAAUUAAUA”, the “apparent Kd” value was 17.4 nM under setting [1] and 6.21 nM under setting [2].
In the case of “CUGAGCAGUCAAGGAUAUCACGUCGAAUAGACGUGAGAAGGUGACCAAUACAUGAGGAUCACCCAUGUAAUACAUGAAGCUCAG”, the “apparent Kd” value under setting [1] stood at 38.1 nM and the “apparent Kd” value under setting [2] was found to be 17.4 nM.

These data come from the EternaBench riboswitch data.
